# Measurements from ChEMBL document CHEMBL4689842, “EUbOPEN Chemogenomics Library wave 1” (2021).
# “And” between values parts separate entries of the source, which are not always exact repeats. Equal entries are not always repeated.
# System: Fibroblast
# Assay: Multiplex assay against human fibroblast
# Assay type: toxicity, cell-based
# Conditions: 10 µM, compound concentration 10 uM
# Method in brief: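 Cells were classed with CellPathfinder machine-learning gating, first as Hoechst high-intensity objects or normal cells, then (normal cells) as healthy, pyknosed or fragmented nuclei, and finally (pyknosed cells) as mitotic or apoptotic. Staining of live cells at seeding used Hoechst33342, BioTracker Green Microtubule Cytoskeleton Dye, MitoTracker Red and Annexin V Alexa Fluor 680, with imaging on a CQ1 microscope at 37°C and 5% CO2 after compound addition. Tubulin, mitochondrial-mass and membrane-permeability phenotypes are per cents of healthy-nucleus cells.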
smiles,measurement,setting,value
Cc1sc2c(c1C)C(c1ccc(Cl)cc1)=N[C@@H](CC(=O)OC(C)(C)C)c1nnc(C)n1-2,Population Apoptotic (%),"12 h, replicate 1",71% and 88%
same,Population Fragmented Nuclei (%),"12 h, replicate 1",38% and 43%
same,Population Healthy Nuclei (%),"12 h, replicate 1",48% and 40%
same,Population Hoechst High Intensity Objects (%),"12 h, replicate 1",13% and 14%
same,Population Membrane Permeable-Phenotype (%),"12 h, replicate 1",7% and 4%
same,Population Mitochondria Different-Phenotype (%),"12 h, replicate 1",0%
same,Population Mitotic Cells (%),"12 h, replicate 1",28% and 12%
same,Population Normal (%),"12 h, replicate 1",86% and 85%
same,Population Pyknosed Nuclei (%),"12 h, replicate 1",13% and 16%
same,Population Tubulin-Different-Phenotype (%),"12 h, replicate 1",4% and 0%
same,Total Cell Count,"12 h, replicate 1",368 and 183
same,Population Apoptotic (%),"12 h, replicate 2",66%
same,Population Fragmented Nuclei (%),"12 h, replicate 2",55% and 63%
same,Population Healthy Nuclei (%),"12 h, replicate 2",39% and 31%
same,Population Hoechst High Intensity Objects (%),"12 h, replicate 2",24% and 25%
same,Population Membrane Permeable-Phenotype (%),"12 h, replicate 2",10% and 0%
same,Population Mitotic Cells (%),"12 h, replicate 2",33%
same,Population Normal (%),"12 h, replicate 2",75%
same,Population Pyknosed Nuclei (%),"12 h, replicate 2",6% and 4%
same,Total Cell Count,"12 h, replicate 2",132 and 92
same,Population Apoptotic (%),"24 h, replicate 1",73%
same,Population Fragmented Nuclei (%),"24 h, replicate 1",36% and 29%
same,Population Healthy Nuclei (%),"24 h, replicate 1",47% and 59%
same,Population Hoechst High Intensity Objects (%),"24 h, replicate 1",12% and 16%
same,Population Membrane Permeable-Phenotype (%),"24 h, replicate 1",7%
same,Population Mitochondria Different-Phenotype (%),"24 h, replicate 1",6%
same,Population Mitotic Cells (%),"24 h, replicate 1",26%
same,Population Normal (%),"24 h, replicate 1",87% and 83%
same,Population Pyknosed Nuclei (%),"24 h, replicate 1",16% and 11%
same,Population Tubulin-Different-Phenotype (%),"24 h, replicate 1",2% and 1%
same,Total Cell Count,"24 h, replicate 1",183 and 320
same,Population Apoptotic (%),"24 h, replicate 2",71% and 66%
same,Population Fragmented Nuclei (%),"24 h, replicate 2",56% and 42%
same,Population Healthy Nuclei (%),"24 h, replicate 2",31% and 49%
same,Population Hoechst High Intensity Objects (%),"24 h, replicate 2",28% and 21%
same,Population Mitochondria Different-Phenotype (%),"24 h, replicate 2",11% and 14%
same,Population Mitotic Cells (%),"24 h, replicate 2",28% and 33%
same,Population Normal (%),"24 h, replicate 2",71% and 78%
same,Population Pyknosed Nuclei (%),"24 h, replicate 2",12% and 8%
same,Population Tubulin-Different-Phenotype (%),"24 h, replicate 2",11%
same,Total Cell Count,"24 h, replicate 2",81 and 91
